ChEMBL document CHEMBL4196073, “The aminopyridine-3,5-dicarbonitrile core for the design of new non-nucleoside-like agonists of the human adenosine A2B receptor” (Eur J Med Chem, 2018)
pEC50, pKi: −log10 of the molar value. Active and inactive are the calls of the source. The calls are words filed in the database; no cut-off is given here.

Experiments:
Adenosine receptor A1 = biological target: T1, Adenosine receptor A1 (Homo sapiens, UniProt P30542); assay: Displacement of [3H]DPCPX from human adenosine A1 receptor expressed in CHO cell membranes after 90 mins by scintillation counting analysis
T1 sequence (P30542 whole entry): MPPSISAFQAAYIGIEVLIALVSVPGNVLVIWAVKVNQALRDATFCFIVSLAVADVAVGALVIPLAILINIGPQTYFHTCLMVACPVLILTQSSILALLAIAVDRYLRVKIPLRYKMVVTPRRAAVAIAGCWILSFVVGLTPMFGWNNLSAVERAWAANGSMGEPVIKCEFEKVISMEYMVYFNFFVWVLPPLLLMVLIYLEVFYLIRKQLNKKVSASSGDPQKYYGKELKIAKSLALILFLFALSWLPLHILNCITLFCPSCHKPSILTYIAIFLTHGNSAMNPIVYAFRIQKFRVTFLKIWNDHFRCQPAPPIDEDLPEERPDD
Method in brief: (§1)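 Hypotonic-lysed (5 mM Tris HCl, 1 mM EDTA, pH 7.4), 40000 g pelleted hA1-CHO membranes, 50 µg protein/100 µl, with 1 nM [3H]DPCPX, 90 min, 25°C, 50 mM Tris HCl pH 7.4; nonspecific with 1 µM DPCPX; GF/B filtration, scintillation. Ki via Cheng–Prusoff, four assays in triplicate; I% at 1 μM.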

Adenosine receptor A2a [1] = biological target: T2, Adenosine receptor A2a (Homo sapiens, UniProt P29274); assay: Displacement of [3H]-ZM241385 from human adenosine A2A receptor expressed in CHO cell membranes at 1 uM after 60 mins by scintillation counting analysis
[2] = biological target: T3, Adenosine receptor A3 (Homo sapiens) (UniProt P0DMS8); assay: Displacement of [125I]-ABMECA from human adenosine A3 receptor expressed in CHO cell membranes at 1 uM after 120 mins by scintillation counting analysis
T3 sequence (whole entry): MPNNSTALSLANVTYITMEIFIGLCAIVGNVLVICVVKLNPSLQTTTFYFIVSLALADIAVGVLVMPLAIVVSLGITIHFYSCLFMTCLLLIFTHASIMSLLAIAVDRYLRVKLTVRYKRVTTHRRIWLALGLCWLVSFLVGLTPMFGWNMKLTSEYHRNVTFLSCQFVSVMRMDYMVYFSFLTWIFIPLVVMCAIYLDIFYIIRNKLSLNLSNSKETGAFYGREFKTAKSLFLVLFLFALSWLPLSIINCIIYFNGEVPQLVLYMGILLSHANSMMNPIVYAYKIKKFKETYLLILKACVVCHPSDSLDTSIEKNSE
Method in brief: (§2)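 Membranes of hA3-CHO cells, 50 µg protein/100 µl, incubated 120 min at 4°C with 0.5 nM [125I]AB-MECA in 50 mM Tris HCl pH 7.4, 10 mM MgCl2, 1 mM EDTA; 1 µM AB-MECA for nonspecific; filter separation, counted. Ki by Cheng–Prusoff, four assays in triplicate; I% at 1 μM.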

Adenosine receptor A2b = biological target: T4, Adenosine receptor A2b (Homo sapiens, UniProt P29275); assay: Agonist activity at human adenosine A2B receptor expressed in CHO cell membranes assessed as induction of cAMP accumulation by AlphaScreen assay; type: functional, cell-based
T4 sequence (P29275 whole entry): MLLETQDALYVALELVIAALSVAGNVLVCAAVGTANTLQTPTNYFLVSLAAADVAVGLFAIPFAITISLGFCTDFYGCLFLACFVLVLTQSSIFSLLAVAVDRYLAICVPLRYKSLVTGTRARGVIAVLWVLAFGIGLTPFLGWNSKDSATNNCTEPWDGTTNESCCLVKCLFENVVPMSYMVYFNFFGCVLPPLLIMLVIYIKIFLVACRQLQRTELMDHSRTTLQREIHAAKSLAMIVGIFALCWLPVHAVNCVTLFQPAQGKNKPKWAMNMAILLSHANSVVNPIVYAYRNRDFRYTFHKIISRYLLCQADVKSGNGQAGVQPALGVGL
Method in brief: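 Intact hA2B-transfected CHO cells, trypsin-detached, stimulated in HBSS/5 mM HEPES/0.5 mM Ro 20-1724/0.1% BSA with compound alone at 1 nM–1 μM; cAMP read by AlphaScreen kit; EC50 from four separate assays each in triplicate, mean ± SEM.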

[3] = biological target: T5, Adenosine receptor A2b (Homo sapiens) (UniProt P29275); assay: Agonist activity at human adenosine A2B receptor expressed in CHO cell membranes assessed as induction of cAMP accumulation at 1 uM by AlphaScreen assay relative to NECA; type: functional, cell-based
T5 sequence (whole entry): T4 sequence (P29275 whole entry)
Method in brief: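 Whole adherent hA2B-transfected CHO cells (DMEM/F12, 10% FCS, G418), trypsin-detached, in HBSS with 5 mM HEPES, 0.5 mM Ro 20-1724, 0.1% BSA; test compound at 1 μM alone; cAMP by AlphaScreen; efficacy expressed relative to NECA 1 μM taken as 100%.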

[4] = biological target: T6, Adenosine receptor A1 (Homo sapiens) (UniProt P30542); assay: Displacement of [3H]DPCPX from human adenosine A1 receptor expressed in CHO cell membranes at 1 uM after 90 mins by scintillation counting analysis; method in brief: as §1
T6 sequence (whole entry): T1 sequence (P30542 whole entry)

[5] = biological target: T5, Adenosine receptor A2b (Homo sapiens); assay: Antagonist activity at human adenosine A2B receptor expressed in CHO cell membranes assessed as inhibition of NECA-stimulated cAMP accumulation at 1 uM by AlphaScreen assay; type: functional, cell-based
Method in brief: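 hA2B-transfected CHO cells in HBSS, 5 mM HEPES, 0.5 mM Ro 20-1724, 0.1% BSA; compound at 1 μM given with NECA 100 nM; cAMP production measured by AlphaScreen.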

Adenosine receptor A2a [6] = biological target: T2, Adenosine receptor A2a; assay: Displacement of [3H]-ZM241385 from human adenosine A2A receptor expressed in CHO cell membranes after 60 mins by scintillation counting analysis
Adenosine receptor A3 = biological target: T7, Adenosine receptor A3 (Homo sapiens, UniProt P0DMS8); assay: Displacement of [125I]-ABMECA from human adenosine A3 receptor expressed in CHO cell membranes after 120 mins by scintillation counting analysis; method in brief: as §2
T7 sequence (P0DMS8 whole entry): T3 sequence (whole entry)

Homo sapiens [7] = species: Homo sapiens; assay: Selectivity index, ratio of Ki for human adenosine A1 receptor to EC50 for human adenosine A2B receptor
Homo sapiens [8] = species: Homo sapiens; assay: Selectivity index, ratio of Ki for human adenosine A2A receptor to EC50 for human adenosine A2B receptor
Homo sapiens [9] = species: Homo sapiens; assay: Selectivity index, ratio of Ki for human adenosine A3 receptor to EC50 for human adenosine A2B receptor

T2 sequence (P29274 whole entry): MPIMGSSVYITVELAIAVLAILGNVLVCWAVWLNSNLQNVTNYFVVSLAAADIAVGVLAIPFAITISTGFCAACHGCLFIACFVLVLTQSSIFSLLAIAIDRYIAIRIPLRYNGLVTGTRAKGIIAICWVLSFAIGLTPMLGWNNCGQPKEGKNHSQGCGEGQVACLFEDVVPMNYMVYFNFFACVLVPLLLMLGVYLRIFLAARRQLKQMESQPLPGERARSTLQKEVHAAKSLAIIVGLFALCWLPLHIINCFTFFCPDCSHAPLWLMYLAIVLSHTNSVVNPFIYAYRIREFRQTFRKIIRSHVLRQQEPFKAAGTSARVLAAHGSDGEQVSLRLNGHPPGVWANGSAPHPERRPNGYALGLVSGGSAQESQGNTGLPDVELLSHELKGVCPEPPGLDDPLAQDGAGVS

| Compound | pKi (Adenosine receptor A1) | inhibition (Adenosine receptor A2a [1]) [%] | inhibition [2] [%] | pEC50 (Adenosine receptor A2b) | Efficacy [3] [%] | inhibition [4] [%] | inhibition [5] | pKi (Adenosine receptor A2a [6]) | pKi (Adenosine receptor A3) | Selectivity Index (Homo sapiens [7]) | Selectivity Index (Homo sapiens [8]) | Selectivity Index (Homo sapiens [9]) |
| --- | --- | --- | --- | --- | --- | --- | --- | --- | --- | --- | --- | --- |
| N#Cc1c(N)nc(SCc2cccc(C(N)=O)c2)c(C#N)c1-c1ccc(OCC2CC2)cc1 | 7.08 | 25 | 1 | 7.90 | 69 | – | – | – | – | – | – | – |
| CCOc1ccc(-c2c(C#N)c(N)nc(SCC(N)=O)c2C#N)cc1 | 6.46 | 1 | 20 | 7.42 | 66 | – | – | – | – | – | – | – |
| N#Cc1c(N)nc(SCc2nc3ccccc3[nH]2)c(C#N)c1-c1ccc(OCC2CC2)cc1 | – | 6 | 1 | – | 12 | 21 | inactive | – | – | – | – | – |
| N#Cc1c(N)nc(SCC(=O)NCO)c(C#N)c1-c1ccc(OCC2CC2)cc1 | – | 1 | 8 | 6.74 | 57 | 10 | – | – | – | – | – | – |
| N#Cc1c(N)nc(SCC(N)=O)c(C#N)c1-c1ccc(OCC2CCC2)cc1 | – | 5 | 1 | – | 5 | 1 | inactive | – | – | – | – | – |
| N#Cc1c(N)nc(SCC(N)=O)c(C#N)c1-c1ccc(OCC2CC2)cc1 | – | 2 | 8 | 7.51 | 100 | 31 | – | – | – | – | – | – |
| N#Cc1c(N)nc(SCc2cccnc2)c(C#N)c1-c1ccc(OCC2CC2)cc1 | 7.17 | – | 19 | – | 1 | – | – | 6.37 | – | – | – | – |
| CCOc1ccc(-c2c(C#N)c(N)nc(SCc3ccn[nH]3)c2C#N)cc1 | 7.68 | 4 | 18 | 6.48 | 34 | – | – | – | – | – | – | – |
| N#Cc1c(N)nc(SCC(=O)NO)c(C#N)c1-c1ccc(OCC2CC2)cc1 | 6.27 | 1 | 31 | – | 20 | – | – | – | – | – | – | – |
| N#Cc1c(N)nc(SCc2cnc[nH]2)c(C#N)c1-c1ccc(OCC2CC2)cc1 | – | 7 | 1 | 6.86 | 50 | 1 | – | – | – | – | – | – |
| CNC(=O)CSc1nc(N)c(C#N)c(-c2ccc(OCC3CC3)cc2)c1C#N | – | 1 | 3 | 7.03 | 63 | 14 | – | – | – | – | – | – |
| COC(=O)c1cccc(CSc2nc(N)c(C#N)c(-c3ccc(OCC4CC4)cc3)c2C#N)c1 | 7.18 | 1 | 4 | 6.46 | 27 | – | – | – | – | – | – | – |
| N#Cc1c(N)nc(SCc2nnn[nH]2)c(C#N)c1-c1ccc(OCC2CC2)cc1 | – | 1 | 1 | – | 25 | 3 | inactive | – | – | – | – | – |
| C=C(C)COc1ccc(-c2c(C#N)c(N)nc(SCC(N)=O)c2C#N)cc1 | 6.06 | 31 | 4 | – | 2 | – | – | – | – | – | – | – |
| N#Cc1c(N)nc(SCc2csc(N)n2)c(C#N)c1-c1ccc(OCC2CC2)cc1 | 6.85 | 1 | 1 | – | 17 | – | inactive | – | – | – | – | – |
| CC(C)COc1ccc(-c2c(C#N)c(N)nc(SCC(N)=O)c2C#N)cc1 | 6.22 | – | 9 | – | 1 | – | – | 6.51 | – | – | – | – |
| N#Cc1c(N)nc2sc(C(N)=O)c(N)c2c1-c1ccc(OCC2CC2)cc1 | – | 3 | 13 | – | 1 | 19 | – | – | – | – | – | – |
| CCOc1ccc(-c2c(C#N)c(N)nc(SCC(=O)NC)c2C#N)cc1 | 6.98 | 8 | – | 6.68 | 48 | – | – | – | 6.08 | – | – | – |
| N#Cc1c(N)nc(SCn2cncn2)c(C#N)c1-c1ccc(OCC2CC2)cc1 | – | 1 | 1 | – | 1 | 12 | inactive | – | – | – | – | – |
| CCOc1ccc(-c2c(C#N)c(N)nc(SCc3ncc[nH]3)c2C#N)cc1 | 8.09 | – | – | 7.93 | 62 | – | – | 6.66 | 7.07 | – | – | – |
| N#Cc1c(N)nc(SCc2ncn[nH]2)c(C#N)c1-c1ccc(OCC2CC2)cc1 | 6.47 | 1 | 1 | 7.29 | 50 | – | – | – | – | – | – | – |
| C=CCOc1ccc(-c2c(C#N)c(N)nc(SCC(N)=O)c2C#N)cc1 | 6.49 | 18 | – | – | 11 | – | – | – | 6.35 | – | – | – |
| CC(=O)Nc1ccc(-c2c(C#N)c(N)nc(SCC(N)=O)c2C#N)cc1 | – | – | – | 6.79 | 92 | 17 | – | 6.24 | 6.13 | – | – | – |
| N#Cc1c(N)nc(SCc2ncc[nH]2)c(C#N)c1-c1ccc(OCC2CC2)cc1 | 6.63 | – | – | 8.02 | 70 | – | – | 6.12 | 6.32 | 25 | 80 | 50 |
| N#Cc1c(N)nc(SCC2=NCCN2)c(C#N)c1-c1ccc(OCC2CC2)cc1 | 6.32 | 14 | 6 | – | 7 | – | inactive | – | – | – | – | – |
| COC(=O)CSc1nc(N)c(C#N)c(-c2ccc(OCC3CC3)cc2)c1C#N | – | 1 | 1 | – | 1 | 23 | inactive | – | – | – | – | – |
| N#Cc1c(N)nc(SCc2ccn[nH]2)c(C#N)c1-c1ccc(OCC2CC2)cc1 | 6.26 | 2 | 6 | 7.08 | 48 | – | – | – | – | – | – | – |
| C=CCOc1ccc(-c2c(C#N)c(N)nc(SCc3ccn[nH]3)c2C#N)cc1 | 7.36 | 8 | 13 | – | 7 | – | inactive | – | – | – | – | – |
